Sampled rows, rich in hits. Any-hit rate of the full collection: about 4.4%.
T cruzi repl – inhibitors of intracellular T. cruzi growth, primary screen, luminescence, NIH3T3 host cells; inhibition, % (concentration not given with the values); T. cruzi beta-gal in NIH3T3, 90 h; 1.4% of 300,000 active;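 active = mean inhibition across valid replicates above about 55%, limit read from the data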;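 note: signal also drops with host cell toxicity which is not excluded here; 0% = plate median of DMSO wells and 100% = zero luminescence signal; higher percent means less beta-gal luminescence so fewer parasites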
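System: Mouse NIH/3T3 fibroblasts infected with β-gal-expressing T. cruzi Tulahuen C4 | Quantity: NIH/3T3 cells, 5,000 per well | Reagent: 5000 reporter trypomastigotes per well | Dosing: Compound pinned at 50 nL/well, DMSO | Schedule: 3 h host attachment, then at least 90 h co-culture | Detection: GalScreen luminescence, 60 min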
HSF1 inhib – HSF1 inhibitors in luciferase reporter cells, primary screen, cell-based, NIH3T3, luminescence; NIH3T3-HGL HSE-luciferase, MG132-induced, luminescence 8 h; hits give low values; activity change, negative = inhibition, % at 7.5 µM (by protocol); 0.77% of 300,000 active; AID 2098, 2009;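 active = more than half of replicate wells show activity change below -50%, luminescence cut by over half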;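 note: luciferase reports HSF-1 transcriptional activity via heat shock element; 0% = median of DMSO wells and -100% = zero luminescence signal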
Calb FLC – C. albicans growth inhibition with fluconazole, primary screen, CaCi-2 strain, Alamar Blue fluorescence. growth inhibition, % (concentration not given with the values). C. albicans CaCi-2 + fluconazole, 48 h. 0.57% of 300,000 active. AID 1979, 2009;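 active = growth inhibition above about 58% in most replicates, limit read from the data, passing the limit was not always enough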;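 note: all wells also contain fluconazole at 8 µg/ml as a sub-toxic cotreatment; 0% = median of DMSO wells and 100% = median of geldanamycin control wells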
HIF act – HIF pathway transcriptional activators, primary screen, cell-based, U2OS HRE-luciferase, luminescence | activation, % at 7.5 µM (by protocol) | U2OS HRE-luciferase reporter; normalized: DMSO 0%, desferrioxamine 100% | 0.32% of 300,000 active;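 active = mean activation of at least 10% of the iron chelator positive control signal, with at least half of replicates also reaching 10%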
HSF1 activator – HSF-1 activators, primary screen, NIH3T3-HGL cells, MG132 stress, luminescence, single point | NIH3T3-HGL HSF-1 luciferase reporter, 8 h; 100% = twice DMSO control signal | activation, % at 9 µM | 1.7% of 300,000 active | AID 504408, 2011;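 active = mean replicate activation of at least 50% with a set share of replicates each reaching 50%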;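 note: 0% = median of the neutral control wells and 100% = twice that signal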
* hit, by the source's call.

Screening Cc1ccc(-c2csc(C3=C(O)CN(NC(=O)c4ccco4)C3=N)n2)cc1 returned T cruzi repl -2.8, HSF1 inhib -5.8, Calb FLC -2.0, HIF act -0.2 and HSF1 activator 29.9.
`O=C(Nc1nc(-c2ccccn2)cs1)c1cccc(-n2cnnn2)c1` gave T cruzi repl 62.8*, HSF1 inhib -2.3, Calb FLC -15.1, HIF act 19.6* and HSF1 activator 3.1.
`Cc1ccccc1C(=O)NCCOc1ccccc1Cl` gave T cruzi repl -6.3, HSF1 inhib 42.9, Calb FLC -4.8, HIF act -1.8 and HSF1 activator 69.6*.
O=C(c1cc2ccccc2oc1=O)N(c1ccc(Cl)cc1)C1C=CS(=O)(=O)C1 (stereo not drawn) was read as T cruzi repl -36.1, HSF1 inhib -4.0, Calb FLC 24.6, HIF act -0.3 and HSF1 activator 13.5.
`O=C(Nc1nc(-c2ccccn2)cs1)c1ccc(Br)s1` gave T cruzi repl 0.8, HSF1 inhib 4.3, Calb FLC 92.6*, HIF act 0.1 and HSF1 activator 2.2.
For CC(C)(C)NC(=O)c1c(F)c(F)c(F)c(F)c1F the results were T cruzi repl -4.2, HSF1 inhib -72.0*, Calb FLC -7.1, HIF act -0.4 and HSF1 activator -78.5.
For CC(=O)Nc1ccc(C(=O)NNS(=O)(=O)c2ccc(C)cc2)cc1 the results were T cruzi repl -10.8, HSF1 inhib -2.7, Calb FLC -7.2, HIF act -0.4 and HSF1 activator -9.8.
For Cc1ccc(N2C(=O)C3N=NN(CC(=O)N4N=C(c5ccccc5)CC4c4ccccc4)C3C2=O)cc1 (stereo not drawn) the results were T cruzi repl 2.2, HSF1 inhib -3.6, Calb FLC 3.8, HIF act 0.0 and HSF1 activator 14.2.
Screening COc1ccc2nnc(-c3ccc(C(F)(F)F)cc3)n2n1 returned T cruzi repl -3.4, HSF1 inhib -88.7*, Calb FLC -4.1, HIF act 0.1 and HSF1 activator -90.7.
`COc1ccc(Nc2oc(-c3ccc(Cl)cc3)nc2C#N)cc1` gave T cruzi repl 31.5, HSF1 inhib 25.8, Calb FLC 11.7, HIF act 0.6 and HSF1 activator inconclusive.
For Oc1ccccc1Cc1c(O)ccc2ccccc12 the results were T cruzi repl -12.8, HSF1 inhib 64.4, Calb FLC 11.1, HIF act -0.3 and HSF1 activator 100.9*.
`COc1ccc(OC)c(Nc2nc3ccc(C)cc3n3cnnc23)c1` gave T cruzi repl 24.4, HSF1 inhib 19.4, Calb FLC -7.4, HIF act -10.5 and HSF1 activator 74.2*.
For CSc1cnc2c(N)nc(N(C)C)nc2n1 the results were T cruzi repl -9.8, HSF1 inhib 0.0, Calb FLC 95.1*, HIF act -0.4 and HSF1 activator 1.5.
`OCCC1CN(Cc2c(O)ccc3ccccc23)CCN1CCc1ccccc1` (stereo not drawn) gave T cruzi repl -30.1, HSF1 inhib 167.2, Calb FLC 10.1, HIF act 3.4 and HSF1 activator 215.6*.
O=C(Nc1ccccc1Cl)c1ccc(-c2ccccn2)s1 was read as T cruzi repl 12.4, HSF1 inhib 38.5, Calb FLC -3.7, HIF act 2.5 and HSF1 activator 67.7*.
`Cc1cccc(-n2c(SCc3cc(=O)n4ccsc4n3)nc3ccccc32)c1` gave T cruzi repl 62.1*, HSF1 inhib 6.6, Calb FLC 113.7*, HIF act 0.9 and HSF1 activator 4.2.
`CC(C)NC(=O)CN(C(=O)CCC(=O)Nc1nccs1)c1ccc(C(C)C)cc1` gave T cruzi repl 8.8, HSF1 inhib -2.4, Calb FLC -1.2, HIF act -0.3 and HSF1 activator -3.9.
`CC(C)=CCCC(C)CN1CCC(n2nccc2NC(=O)c2cccnc2)CC1` (stereo not drawn) gave T cruzi repl 44.2, HSF1 inhib 0.9, Calb FLC -17.6, HIF act 0.6 and HSF1 activator 24.8.
Screening COc1c(Cl)cc(Cl)cc1/C=C/C(=O)c1ccc(NC(=O)c2cccs2)cc1 returned T cruzi repl 43.1, HSF1 inhib 75.9, Calb FLC 9.8, HIF act 0.2 and HSF1 activator 115.5*.
Cn1cc(C=O)c(-c2ccc3c(c2)OCCCO3)n1 was read as T cruzi repl -5.3, HSF1 inhib 41.5, Calb FLC -3.8, HIF act 0.8 and HSF1 activator 89.1*.

Source: PubChem (Broad Institute)
